This is an account of results in ChEMBL document CHEMBL3352447, “Structural development studies of PPARs ligands based on tyrosine scaffold” (Eur J Med Chem, 2015).

The structures appear in SMILES notation. Active and inactive are the calls of the source. The calls are words filed in the database; no cut-off is given here.

As usually defined, the EC50 is the concentration needed to bring the measured effect to its halfway point.

Holding throughout (assay type): cell-based
In test [1] the target is T1, Peroxisome proliferator-activated receptor alpha (Homo sapiens, UniProt Q07869).
T1 sequence (Q07869 whole entry): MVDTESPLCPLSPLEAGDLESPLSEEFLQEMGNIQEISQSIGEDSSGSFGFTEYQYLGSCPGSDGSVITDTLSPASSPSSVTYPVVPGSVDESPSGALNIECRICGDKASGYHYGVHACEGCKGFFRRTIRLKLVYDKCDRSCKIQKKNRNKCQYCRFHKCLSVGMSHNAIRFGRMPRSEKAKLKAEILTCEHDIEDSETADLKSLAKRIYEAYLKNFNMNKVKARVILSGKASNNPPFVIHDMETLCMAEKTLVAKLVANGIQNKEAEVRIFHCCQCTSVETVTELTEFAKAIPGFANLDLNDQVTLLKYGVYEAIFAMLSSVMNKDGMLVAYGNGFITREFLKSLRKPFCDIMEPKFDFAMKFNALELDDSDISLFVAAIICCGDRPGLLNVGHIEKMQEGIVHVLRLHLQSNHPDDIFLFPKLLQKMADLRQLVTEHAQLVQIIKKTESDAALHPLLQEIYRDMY
Description: Agonist activity at human GAL4-PPARalpha ligand binding domain expressed in human HepG2 cells by luciferase reporter gene assay. A digest of the protocol:
(§1)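 HepG2 cells grown in MEM with 10% heat-inactivated FBS, penicillin/streptomycin, 37 °C, 5% CO2. 10^5 cells/well seeded, transfected after 24 h by calcium phosphate with Gal4-PPAR LBD expression plasmid (30 ng), pGal5TKpGL3 luciferase reporter (100 ng) and pCMVbgal (250 ng). Ligand added 4 h post-transfection for 20 h, in triplicate. Luciferase read in cell extracts, with β-galactosidase measured using ONPG.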

The target of test [2] is T2, Peroxisome proliferator-activated receptor delta (Homo sapiens, UniProt Q03181).
T2 sequence (Q03181 whole entry): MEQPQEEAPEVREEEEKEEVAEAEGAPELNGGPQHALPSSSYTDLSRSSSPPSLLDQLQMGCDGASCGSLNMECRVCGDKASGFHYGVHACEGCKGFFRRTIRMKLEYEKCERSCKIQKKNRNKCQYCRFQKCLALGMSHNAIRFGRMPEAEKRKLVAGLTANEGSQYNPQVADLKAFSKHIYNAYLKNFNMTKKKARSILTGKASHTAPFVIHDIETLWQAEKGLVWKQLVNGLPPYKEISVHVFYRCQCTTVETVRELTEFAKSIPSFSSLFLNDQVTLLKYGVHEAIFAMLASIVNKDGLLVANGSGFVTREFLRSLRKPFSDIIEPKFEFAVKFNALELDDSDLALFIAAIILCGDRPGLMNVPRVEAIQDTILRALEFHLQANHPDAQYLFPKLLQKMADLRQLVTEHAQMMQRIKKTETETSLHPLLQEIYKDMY
Description: Agonist activity at human GAL4-PPARdelta ligand binding domain expressed in human HepG2 cells by luciferase reporter gene assay.

In test [3] the target is T3, Peroxisome proliferator-activated receptor gamma (Homo sapiens, UniProt P37231).
T3 sequence (P37231 whole entry): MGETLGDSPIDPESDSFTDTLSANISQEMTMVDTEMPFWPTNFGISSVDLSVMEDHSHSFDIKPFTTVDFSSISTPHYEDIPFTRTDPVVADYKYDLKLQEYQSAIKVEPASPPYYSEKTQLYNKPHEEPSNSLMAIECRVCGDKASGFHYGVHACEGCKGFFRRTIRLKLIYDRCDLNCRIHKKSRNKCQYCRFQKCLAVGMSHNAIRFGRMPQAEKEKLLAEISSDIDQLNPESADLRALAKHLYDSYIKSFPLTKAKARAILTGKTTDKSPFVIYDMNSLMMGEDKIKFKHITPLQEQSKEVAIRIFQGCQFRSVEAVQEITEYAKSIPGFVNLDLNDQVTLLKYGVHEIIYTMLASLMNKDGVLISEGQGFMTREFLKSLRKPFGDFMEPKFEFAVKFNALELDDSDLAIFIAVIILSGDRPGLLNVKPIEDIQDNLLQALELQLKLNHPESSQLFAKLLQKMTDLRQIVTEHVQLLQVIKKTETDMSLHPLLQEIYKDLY
In words: Agonist activity at human GAL4-PPARgamma ligand binding domain expressed in human HepG2 cells by luciferase reporter gene assay. A digest of the protocol:
as §1

For test [4], the target named is T4, Peroxisome proliferator-activated receptor gamma (Homo sapiens) (UniProt P37231).
T4 sequence (whole entry): T3 sequence (P37231 whole entry)
In words: Agonist activity at human GAL4-PPARgamma ligand binding domain expressed in human HepG2 cells assessed as maximum fold induction by luciferase reporter gene assay relative to rosiglitazone. A digest of the protocol: as §1

Test [5] has as its target T5, Peroxisome proliferator-activated receptor alpha (Homo sapiens) (UniProt Q07869).
T5 sequence (whole entry): T1 sequence (Q07869 whole entry)
In words: Agonist activity at human GAL4-PPARalpha ligand binding domain expressed in human HepG2 cells assessed as maximum fold induction by luciferase reporter gene assay relative to Wy-14643. Put shortly:
as §1
In general terms: Reporter assays use an easily measured gene product as a stand-in for the process of interest.

In the case of `C/C(=C\C(=O)c1ccccc1)NC(Cc1ccc(OCCCOc2ccc(/C=C/c3ccc(C(F)(F)F)cc3)cc2)cc1)C(=O)O` (stereo not given), the EC50 entry in test [1] was “Not Active”; in test [2] it was “Not Active”; in test [3] (read-out: EC50), 32 nM. In test [4], the Emax was found to be 46%.

With `C/C(=C\C(=O)c1ccccc1)NC(Cc1ccc(OCCCOc2ccc(/N=N/c3ccc([N+](=O)[O-])cc3)cc2)cc1)C(=O)O` (stereo not given), the values for the EC50 result in test [1], in test [2] and in test [3] (read-out: EC50) were “Not Active”, “Not Active” and 29 nM, respectively. Besides, the Emax in test [4] was found to be 54%.

For `COc1ccc(/N=N/c2ccc(OCCCOc3ccc(CC(N/C(C)=C/C(=O)c4ccccc4)C(=O)O)cc3)cc2)cc1` (stereo not given), the EC50 entry in test [1] and in test [2] was “Not Active” throughout. Further, the Emax in test [4] was found to be 24%.

Take `C/C(=C\C(=O)c1ccccc1)NC(Cc1ccc(OCCOc2ccc(/C=C/c3ccc(Cl)cc3)cc2)cc1)C(=O)O` (stereo not given): the concentration for a half-maximal effect (EC50) result in test [1] was “Not Active”; in test [2], “Not Active”; in test [3] (read-out: EC50) it was 26 nM. For the same compound, in test [4], the Emax turned out to be 50%.

With `CCCc1c(OCCCOc2ccc(OCC(=O)O)cc2)ccc(C(C)=O)c1O`, the EC50 result in test [1] and in test [3] (hepg2) was “Not Active” throughout.

With `Cc1cccc(Nc2cc(Cl)nc(SCC(=O)O)n2)c1C` [PIRINIXIC ACID], the EC50 entry in test [3] (hepg2) is given as “Not Active”. The Emax entry in test [4] is “inactive”.

Consider `C/C(=C\C(=O)c1ccccc1)NC(Cc1ccc(OCCOc2ccc(/N=N/c3ccccc3)cc2)cc1)C(=O)O` (stereo not given), for which the 50% effective concentration (EC50) result is “Not Active” in test [1], “Not Active” in test [2] and 183 nM in test [3] (read-out: EC50). Besides, the Emax in test [4] is 54%.

For the compound `C/C(=C\C(=O)c1ccccc1)NC(Cc1ccc(OCCOc2ccc(/N=N/c3ccc(Cl)cc3)cc2)cc1)C(=O)O` (stereo not given), the values for the 50% effective concentration (EC50) entry in test [1], in test [2] and in test [3] (read-out: EC50) were “Not Active”, “Not Active” and 39 nM, respectively. For the same compound, the Emax in test [4] is 52%.

Take `C/C(=C\C(=O)c1ccccc1)NC(Cc1ccc(OCCCOc2ccc(/N=N/c3ccccc3)cc2)cc1)C(=O)O` (stereo not given): the Emax in test [5] stood at 8%; in test [4] it was 31%. The 50% effective concentration (EC50) result is “Not Active” in test [2] and 1370 nM in test [3] (read-out: EC50).

`C/C(=C\C(=O)c1ccccc1)NC(Cc1ccc(OCCCOc2ccc(/C=C/c3ccccc3)cc2)cc1)C(=O)O` (stereo not given): the values for the Emax in test [5] and in test [4] were 9% and 65%, respectively. Besides, the figures for the EC50 result in test [2] and in test [3] (read-out: EC50) were “Not Active” and 47 nM, respectively.

Take `C/C(=C\C(=O)c1ccccc1)NC(Cc1ccc(OCCCOc2ccc(/C=C/c3ccc(Cl)cc3)cc2)cc1)C(=O)O` (stereo not given): the EC50 result in test [1] was “Not Active”; in test [2] it was “Not Active”; in test [3] (read-out: EC50), 12 nM. The Emax in test [4] turned out to be 56%.

Turning to `C/C(=C\C(=O)c1ccccc1)NC(Cc1ccc(OCCOc2ccc(/C=C/c3ccc(C(F)(F)F)cc3)cc2)cc1)C(=O)O` (stereo not given), the EC50 result is “Not Active” in test [1], “Not Active” in test [2] and 84 nM in test [3] (read-out: EC50). The Emax in test [4] stood at 69%.

For `CN(CCOc1ccc(CC2SC(=O)NC2=O)cc1)c1ccccn1` (stereo not given) [ROSIGLITAZONE], the Emax result in test [5] was “inactive”. The EC50 result in test [1] is “Not Active”.

Consider `O=C(/C=C/c1ccccc1)NC(Cc1ccc(OCCOc2ccc(/C=C/c3ccccc3)cc2)cc1)C(=O)O` (stereo not given), for which the half-maximal effective concentration (EC50) entry in test [1] is “Not Active”; in test [2], “Not Active”; in test [3] (read-out: EC50), 640 nM. In test [4], the Emax worked out at 45%.

Regarding `C/C(=C\C(=O)c1ccccc1)NC(Cc1ccc(OCCOc2ccc(/C=C/c3ccc(C)cc3)cc2)cc1)C(=O)O` (stereo not given), the figures for the EC50 entry in test [1], in test [2] and in test [3] (read-out: EC50) were “Not Active”, “Not Active” and 21 nM, respectively. Also, the Emax in test [4] came to 77%.

Consider `C/C(=C\C(=O)c1ccccc1)NC(Cc1ccc(OCCOc2ccc(/C=C/c3ccccc3)cc2)cc1)C(=O)O` (stereo not given), for which the Emax in test [5] is 20%; in test [4] it was 75%. Moreover, the results for the EC50 result in test [2] and in test [3] (read-out: EC50) were “Not Active” and 12 nM, respectively.

With `CC(=O)/C=C(\C)NC(Cc1ccc(OCCOc2ccc(/C=C/c3ccccc3)cc2)cc1)C(=O)O` (stereo not given), the EC50 result in test [1] is “Not Active”; in test [2] it was “Not Active”; in test [3] (read-out: EC50), 250 nM. In addition, in test [4], the Emax amounted to 61%.

On to `C/C(=C\C(=O)c1ccccc1)NC(Cc1ccc(OCCCOc2ccc(/N=N/c3ccc(Cl)cc3)cc2)cc1)C(=O)O` (stereo not given), for which the EC50 entry in test [1] is “Not Active”; in test [2] it was “Not Active”; in test [3] (read-out: EC50) it was 47 nM. In test [4], the Emax amounted to 59%.
